{"source": "ChEMBL document CHEMBL3102857", "about": "“Synthesis and biological evaluation of 6H-pyrido[2',1':2,3]imidazo[4,5-c]isoquinolin-5(6H)-ones as antimitotic agents and inhibitors of tubulin polymerization” (Bioorg Med Chem, 2014)", "key": {"[1]": {"test_system": "HeLa", "assay": "Antiproliferative activity against human HeLa cells after 72 hrs by SRB assay", "assay_type": "functional, cell-based", "how_it_was_run": "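HeLa cells exposed to compound for 72 h, fixed with cold 10% TCA, stained with SRB in 1% acetic acid. Bound dye dissolved in 10 mM Tris-HCl and read at 515 nm. Inhibition % = [1 − (A515 treated/A515 control)] × 100. IC50 by Logit method, mean ± SD of at least three independent tests.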"}, "[2]": {"biological_target": "T1, Tubulin (Homo sapiens) (UniProt P68371+Q9H4B7+P0DPH7+P68366+Q13509+Q71U36+P04350+Q3ZCM7+P07437+P68363+Q9BQE3+Q6PEY2+Q13885+Q9BVA1+Q9BUF5)", "assay": "Displacement of [3H]-colchicine from tubulin (unknown origin) at 20 uM preincubated for 1 hr followed by radioligand addition measured after 30 mins by competitive binding assay", "assay_type": "protein-complex assay"}, "[3]": {"biological_target": "T1, Tubulin (Homo sapiens)", "assay": "Inhibition of tubulin polymerization (unknown origin) at 20 uM by spectrophotometric analysis", "assay_type": "protein-complex assay", "how_it_was_run": "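Purified tubulin combined with 20 µM compound on ice, then moved to 37 °C. Buffer: 80 mM PIPES pH 6.9, 0.5 mM EGTA, 2 mM MgCl2, 1 mM GTP. Polymerization followed by absorbance at 340 nm.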"}, "[4]": {"test_system": "HeLa", "assay": "Antimitotic activity against human HeLa cells assessed as disruption of mitotic spindle assembly at 0.5 uM after 12 hrs by DAPI staining-based immunofluorescence microscopic analysis", "assay_type": "functional, cell-based", "how_it_was_run": "(§1)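 HeLa cells on glass coverslips, 0.5 µM compound for 12 h; fixed in 4% paraformaldehyde, permeabilized with 0.2% Triton X-100, blocked with 3% BSA. Stained with anti-α-tubulin (1:200) and Alexa Fluor 488 goat anti-mouse IgG (1:100), 1 h each, then DAPI. Imaged by fluorescence and confocal microscopy. Abnormal spindles scored as percentage of total mitotic cells.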"}, "[5]": {"test_system": "HeLa", "assay": "Cell cycle arrest in human HeLa cells assessed as accumulation at G2/M phase at 0.5 uM after 12 hrs by propidium iodide staining-based flow cytometric analysis (reference value: 3%)", "assay_type": "functional", "how_it_was_run": "(§2)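 Cells given 0.5 µM compound for 12 h, harvested, PBS-washed, fixed in cold 70% ethanol at 4 °C. Stained with propidium iodide ([…] as printed). DNA content analysed by flow cytometry for G0/G1, S and G2/M fractions.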"}, "[6]": {"test_system": "HeLa", "assay": "Cell cycle arrest in human HeLa cells assessed as decrease in accumulation at S phase at 0.5 uM after 12 hrs by propidium iodide staining-based flow cytometric analysis", "assay_type": "functional", "how_it_was_run": "as §2"}, "[7]": {"test_system": "HeLa", "assay": "Antimitotic activity against human HeLa cells assessed as multipolar mitotic spindle with disordered chromosome organization at 0.5 uM after 12 hrs by DAPI staining-based immunofluorescence microscopic analysis", "assay_type": "functional, cell-based", "how_it_was_run": "as §1"}, "[8]": {"test_system": "HeLa", "assay": "Cell cycle arrest in human HeLa cells assessed as decrease in accumulation at G0/G1 phase at 0.5 uM after 12 hrs by propidium iodide staining-based flow cytometric analysis", "assay_type": "functional", "how_it_was_run": "as §2"}}, "note": "The source made the active and inactive calls. The rule behind the calls is not given here.", "data": [{"compound": "COC(=O)Cn1c(=O)c2ccccc2c2nc3ccccn3c21", "values": [{"measurement": "IC50", "setting": "[1]", "result": "> 10000", "unit": "nM"}]}, {"compound": "CCN(CC)CCNc1ccc2nc3c4ccccc4c(=O)n(CCc4ccc(OC)cc4)c3n2c1", "values": [{"measurement": "inhibition", "setting": "[2]", "result": 20, "unit": "%"}, {"measurement": "IC50", "setting": "[1]", "result": 2280, "unit": "nM"}, {"measurement": "inhibition", "setting": "[3]", "result": 18, "unit": "%"}]}, {"compound": "COc1ccc(CCn2c(=O)c3ccccc3c3nc4ccc(-n5ccnc5)cn4c32)cc1", "values": [{"measurement": "inhibition", "setting": "[2]", "result": 36, "unit": "%"}, {"measurement": "IC50", "setting": "[1]", "result": 120, "unit": "nM"}, {"measurement": "inhibition", "setting": "[3]", "result": 40, "unit": "%"}]}, {"compound": "COc1ccc(CCn2c(=O)c3ccccc3c3nc4ccc(NCCCn5ccnc5)cn4c32)cc1", "values": [{"measurement": "inhibition", "setting": "[2]", "result": 21, "unit": "%"}, {"measurement": "IC50", "setting": "[1]", "result": 770, "unit": "nM"}, {"measurement": "inhibition", "setting": "[3]", "result": 33, "unit": "%"}]}, {"compound": "COc1ccc(CCn2c(=O)c3ccccc3c3nc4ccc(NCc5ccccn5)cn4c32)cc1", "values": [{"measurement": "inhibition", "setting": "[2]", "result": 22, "unit": "%"}, {"measurement": "IC50", "setting": "[1]", "result": 240, "unit": "nM"}, {"measurement": "inhibition", "setting": "[3]", "result": 27, "unit": "%"}]}, {"compound": "COc1ccc(Cn2c(=O)c3ccccc3c3nc4cccc(C)n4c32)cc1", "values": [{"measurement": "IC50", "setting": "[1]", "result": "> 10000", "unit": "nM"}]}, {"compound": "COc1ccc(Cn2c(=O)c3ccccc3c3nc4ccccn4c32)cc1OC", "values": [{"measurement": "IC50", "setting": "[1]", "result": "> 10000", "unit": "nM"}]}, {"compound": "COc1ccc(CCn2c(=O)c3ccccc3c3nc4ccccn4c32)cc1", "values": [{"measurement": "inhibition", "setting": "[2]", "result": 74, "unit": "%"}, {"measurement": "Activity", "setting": "[4]", "result": "Active"}, {"measurement": "IC50", "setting": "[1]", "result": 70, "unit": "nM"}, {"measurement": "Activity", "setting": "[5]", "result": 37, "unit": "%"}, {"measurement": "Activity", "setting": "[6]", "result": "Active"}, {"measurement": "Activity", "setting": "[7]", "result": "Active"}, {"measurement": "Activity", "setting": "[8]", "result": "Active"}, {"measurement": "inhibition", "setting": "[3]", "result": 76, "unit": "%"}]}, {"compound": "COc1ccc(CCn2c(=O)c3ccccc3c3nc4ccc(NCc5ccncc5)cn4c32)cc1", "values": [{"measurement": "inhibition", "setting": "[2]", "result": 53, "unit": "%"}, {"measurement": "IC50", "setting": "[1]", "result": 100, "unit": "nM"}, {"measurement": "inhibition", "setting": "[3]", "result": 63, "unit": "%"}]}, {"compound": "CC[C@]1(O)C[C@H]2CN(CCc3c([nH]c4ccccc34)[C@@](C(=O)OC)(c3cc4c(cc3OC)N(C=O)[C@H]3[C@@](O)(C(=O)OC)[C@H](OC(C)=O)[C@]5(CC)C=CCN6CC[C@]43[C@@H]65)C2)C1", "note": "[VINCRISTINE]", "values": [{"measurement": "IC50", "setting": "[1]", "result": 15, "unit": "nM"}, {"measurement": "inhibition", "setting": "[3]", "result": 77, "unit": "%"}]}, {"compound": "CC(=O)OCCn1c(=O)c2ccccc2c2nc3ccccn3c21", "values": [{"measurement": "IC50", "setting": "[1]", "result": "> 10000", "unit": "nM"}]}, {"compound": "O=c1c2ccccc2c2nc3ccccn3c2n1Cc1ccc(OC(F)(F)F)cc1", "values": [{"measurement": "IC50", "setting": "[1]", "result": "> 10000", "unit": "nM"}]}, {"compound": "COc1ccc(Cn2c(=O)c3ccccc3c3nc4ccccn4c32)c(OC)c1", "values": [{"measurement": "IC50", "setting": "[1]", "result": 2240, "unit": "nM"}]}, {"compound": "COc1ccc(Cn2c(=O)c3ccccc3c3nc4ccccn4c32)cc1", "values": [{"measurement": "IC50", "setting": "[1]", "result": 1800, "unit": "nM"}, {"measurement": "Activity", "setting": "[5]", "result": 4, "unit": "%"}, {"measurement": "Activity", "setting": "[6]", "result": "Active"}, {"measurement": "Activity", "setting": "[8]", "result": "Active"}]}, {"compound": "COc1ccc(Cn2c(=O)c3ccccc3c3nc4cc(C)c(Br)cn4c32)cc1", "values": [{"measurement": "IC50", "setting": "[1]", "result": "> 10000", "unit": "nM"}]}, {"compound": "CN(c1ccc(Cn2c(=O)c3ccccc3c3nc4ccccn4c32)cc1)S(C)(=O)=O", "values": [{"measurement": "IC50", "setting": "[1]", "result": "> 10000", "unit": "nM"}]}, {"compound": "COc1ccc(CCn2c(=O)c3ccccc3c3nc4ccc(NCCN5CCOCC5)cn4c32)cc1", "values": [{"measurement": "inhibition", "setting": "[2]", "result": 15, "unit": "%"}, {"measurement": "IC50", "setting": "[1]", "result": 1200, "unit": "nM"}, {"measurement": "inhibition", "setting": "[3]", "result": 15, "unit": "%"}]}, {"compound": "COc1ccc(CCn2c(=O)c3ccccc3c3nc4ccc(NCc5cccnc5)cn4c32)cc1", "values": [{"measurement": "inhibition", "setting": "[2]", "result": 78, "unit": "%"}, {"measurement": "Activity", "setting": "[4]", "result": "Active"}, {"measurement": "IC50", "setting": "[1]", "result": 60, "unit": "nM"}, {"measurement": "Activity", "setting": "[5]", "result": 41, "unit": "%"}, {"measurement": "Activity", "setting": "[6]", "result": "Active"}, {"measurement": "Activity", "setting": "[7]", "result": "Active"}, {"measurement": "Activity", "setting": "[8]", "result": "Active"}, {"measurement": "inhibition", "setting": "[3]", "result": 74, "unit": "%"}]}, {"compound": "O=c1c2ccccc2c2nc3ccccn3c2n1Cc1ccco1", "values": [{"measurement": "IC50", "setting": "[1]", "result": "> 10000", "unit": "nM"}]}, {"compound": "COC(=O)CCn1c(=O)c2ccccc2c2nc3ccccn3c21", "values": [{"measurement": "IC50", "setting": "[1]", "result": "> 10000", "unit": "nM"}]}, {"compound": "COc1ccc(CCCn2c(=O)c3ccccc3c3nc4ccccn4c32)cc1", "values": [{"measurement": "IC50", "setting": "[1]", "result": "> 10000", "unit": "nM"}]}, {"compound": "O=c1c2ccccc2c2nc3ccccn3c2n1Cc1ccc2c(c1)OCO2", "values": [{"measurement": "IC50", "setting": "[1]", "result": "> 10000", "unit": "nM"}]}, {"compound": "COc1ccc(Cn2c(=O)c3ccccc3c3nc4ccc(Br)c(C)n4c32)cc1", "values": [{"measurement": "IC50", "setting": "[1]", "result": "> 10000", "unit": "nM"}]}, {"compound": "COc1ccc(CCn2c(=O)c3ccccc3c3nc4ccc(NCCO)cn4c32)cc1", "values": [{"measurement": "inhibition", "setting": "[2]", "result": 34, "unit": "%"}, {"measurement": "IC50", "setting": "[1]", "result": 350, "unit": "nM"}, {"measurement": "inhibition", "setting": "[3]", "result": 26, "unit": "%"}]}, {"compound": "O=c1c2ccccc2c2nc3ccccn3c2n1CCc1ccc(O)cc1", "values": [{"measurement": "IC50", "setting": "[1]", "result": "> 10000", "unit": "nM"}]}, {"compound": "COc1ccc(Cn2c(=O)c3ccccc3c3nc4ccc(C)cn4c32)cc1", "values": [{"measurement": "IC50", "setting": "[1]", "result": 6600, "unit": "nM"}]}, {"compound": "COc1ccc(Cn2c(=O)c3ccccc3c3nc4c(C)cccn4c32)cc1", "values": [{"measurement": "IC50", "setting": "[1]", "result": "> 10000", "unit": "nM"}]}]}
